KCNQ1 pot = potentiators or activators of human KCNQ1 potassium channel; B-score at 10 µM; CHO-K1 KCNQ1, thallium flux FluxOR fluorescence; active compounds read high; AID 2648; 310,000 tested, 0.35% active;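 active = fluorescence ratio B-score, a plate-corrected score, at least three library SD, with initial intensity B-score within 5 SD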
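assay system = KCNQ1-transfected CHO-K1 cells | medium = assay buffer with matched DMSO | probe or stimulus = depolarizing K+/Tl+ stimulus, K2SO4 and Tl2SO4 each 12.5 mM in 5x stock | dosing = single dose | incubation = dye 90 min, compound 20 min, room temperature | detection = kinetic FluxOR fluorescence, 10 s baseline plus 110 s post-stimulus | evaluation = ratio B score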
KCNQ1 block = inhibitors of human KCNQ1 potassium channel; P51787; CHO-K1 KCNQ1, FluxOR thallium flux fluorescence; active compounds read high; B-score at 10 µM; 310,000 tested, 1.3% active;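 active = compounds whose thallium flux B-score, printed positive for inhibition, exceeds three library SD while starting fluorescence stays within three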;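 note: channel opened by potassium depolarization with thallium stimulus after 20 min compound exposure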
KCNK3 inh = human KCNK3 channel inhibition, primary screen; O14649; CHO-KCNK3 thallium flux, FluxOR fluorescence; active compounds read low; B-score at 10 µM; 340,000 tested, 0.84% active; AID 602410;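 active = B-score under library mean minus 4 SD, starting fluorescence ratio at most library mean plus 5 SD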;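 note: more negative B-score means stronger inhibition of thallium flux through KCNK3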
Kir21 block = blocks the mouse Kir2.1 inward-rectifier potassium channel | 310,000 tested, 0.85% active | B-score at 10 µM | P35561 | HEK293-Kir2.1, FluxOR thallium flux fluorescence; active compounds read low | AID 1672;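 active = fluorescence ratio B-score at or below minus 3 SD of library scores, with starting-brightness B-score within 2 SD, cut at about -4.2 in these data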;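 note: channel flux triggered by added potassium and thallium sulfate stimulus; B-score of peak minus minimum fluorescence over baseline after thallium stimulus; more negative B-score means stronger Kir2.1 block with less thallium influx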
hERG rescue = shields human hERG channel from block by proarrhythmic agents. Q12809. CHO-hERG, FluxOR thallium flux, dofetilide IC70 present. activation (rescue from dofetilide block), less the hit threshold, % at 10 µM. 310,000 tested, 0.51% active. AID 1511;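 active = activation above the mean of controls blocked by dofetilide plus 5 SD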;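 note: thallium influx through hERG after potassium depolarization seen as dye fluorescence rise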
KCNK9 block = human KCNK9 channel inhibition | 310,000 tested, 1.2% active | HEK293 KCNK9, FluxOR thallium flux fluorescence; active compounds read low | B-score at 10 µM | Q9NPC2;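 active = ratio B-score over 3 SD below the library mean, with starting fluorescence within 5 SD of its mean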;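 note: negative B-score means less thallium flux so channel inhibition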
Target sequence (Q9NPC2 whole entry, looked up): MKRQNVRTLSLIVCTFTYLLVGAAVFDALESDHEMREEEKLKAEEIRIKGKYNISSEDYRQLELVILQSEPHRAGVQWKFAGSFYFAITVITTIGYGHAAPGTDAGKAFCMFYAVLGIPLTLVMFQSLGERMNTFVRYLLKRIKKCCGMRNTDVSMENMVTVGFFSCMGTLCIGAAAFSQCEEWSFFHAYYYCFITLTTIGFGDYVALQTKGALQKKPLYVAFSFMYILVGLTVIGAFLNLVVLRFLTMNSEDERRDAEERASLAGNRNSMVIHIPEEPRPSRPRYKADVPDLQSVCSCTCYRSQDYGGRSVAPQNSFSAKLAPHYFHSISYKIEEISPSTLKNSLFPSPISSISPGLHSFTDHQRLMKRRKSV
KCNK9 block conf = human KCNK9 inhibitor confirmation; inhibition, % at 10 µM; 4,900 tested, 43% active; shares compounds with KCNK9 block; HEK293 KCNK9 cells, FluxOR thallium flux fluorescence; AID 492992;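 active = thallium signal inhibited by more than 5 SD of the compound-free buffer control wells, on both duplicate plates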;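 note: 0% = assay buffer control wells without compound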
Kir2-1 spec = selectivity of KCNK9 modulators against mouse Kir2.1; shares compounds with KCNK9 block; Kir2.1 cells, FluxOR thallium flux fluorescence; inhibition, % at 10 µM; 4,900 tested, 4% active;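 active = thallium signal drop more than 5 SD beyond the mean of the no-compound control wells, seen in both duplicate plates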;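 note: signal is fluorescence rise after thallium addition divided by baseline fluorescence; plate controls were assay buffer only for no effect and full block by chlorpromazine control for full effect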
HEK293 Tl ctr = non-induced cell nonspecific activity of KCNK9 modulators | 4,900 tested, 40% active | non-induced KCNK9-HEK293, FluxOR thallium flux | shares compounds with KCNK9 block | inhibition, % at 10 µM;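 active = thallium signal drop beyond 5 SD of the untreated control mean, on both duplicate plates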;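 note: plate controls were buffer only IC0 wells for no effect and SID17386958 at its maximal inhibitory level for full effect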
* marks the source's active call; other numbers are inactive results; i = inactive; / = not tested or not shown. In the library only some 3.7% were active in any assay of this set; here they are far more common.

SMILES	KCNQ1 pot	KCNQ1 block	KCNK3 inh	Kir21 block	hERG rescue	KCNK9 block	KCNK9 block conf	Kir2-1 spec	HEK293 Tl ctr
COc1cccc(CC2(CO)CCCN(Cc3ccc(C)s3)C2)c1 (stereo not given)	i	i	i	-2.03	-4.5	i	/	/	/
O=S(=O)(c1ccc(Cl)s1)N1CCN(Cc2ccccc2)CC1	i	i	i	-0.01	-7.2	i	i	i	i
Cc1cccc(N2CCN(S(=O)(=O)c3ccc4c(c3)CCCN4C(=O)C3CCC3)CC2)c1C	i	i	i	-0.84	-9.2	i	i	i	i
Cc1[nH]n(C(N)=S)c(=O)c1N=Nc1cccc([N+](=O)[O-])c1C	i	i	i	0.44	-8.5	i	i	i	i
Cn1c(=O)c2c(SCC(=O)Nc3ccc4c(c3)OCCO4)nc(CC(C)(C)C)nc2n(C)c1=O	i	i	i	1.4	-8.1	i	i	i	i
O=C(CNC(=O)c1cccs1)N/N=C/c1cccc(Cl)c1	i	i	i	-1.66	-8.7	i	/	/	/
CCCCCCCCC(=O)N/N=C(\C)c1ccc(O)cc1O	i	i	i	0.05	-16.2	-10.1*	57.0%*	i	42.0%*
Cc1ccc(O)c(C(=O)CC(=O)c2ccc(C(C)(C)C)cc2)c1	i	i	i	0.24	-7.2	i	i	i	i
CCCCCCCC[n+]1cccc2c3ccccc3ccc21	i	9*	i	-10.6*	-24.6	-14*	62.0%*	86.0%*	i
CC(Oc1ccc(Cl)cc1)C(=O)Nc1ccc(S(=O)(=O)N2CCOCC2)cc1 (stereo not given)	i	i	i	-1.43	-6.5	i	/	/	/
O=S(=O)(c1cccc(S(=O)(=O)N2CCCC2)c1)N1CCCCC1	i	i	i	-0.37	-8.5	i	/	/	/
COc1cc(OC)nc(Oc2ccccc2C(=O)Oc2ccc(Cl)cc2)n1	i	i	i	0	1.2	-8.98*	44.5%*	i	39.0%*
CC(C)C(NC(=O)c1ccco1)C(=O)OCC(=O)Nc1ccc(C(N)=O)cc1 (stereo not given)	i	i	i	-0.11	-7.0	i	/	/	/
CC(C)C(C)NC(=O)COc1ccc(-c2ccccc2)cc1 (stereo not given)	i	i	i	-0.04	-10.3	-9.86*	34.0%*	i	i
COc1ccc(CNS(=O)(=O)c2ccc(F)c(C(=O)Nc3ccccc3OC)c2)cc1	i	i	i	0.95	-3.2	i	/	/	/
COc1cccc(NC(=O)C(Sc2nnc(Nc3ccccc3C)s2)c2ccccc2)c1 (stereo not given)	i	i	i	0.44	-6.8	-9.09*	i	i	38.5%*
CCn1nc(C(=O)OCC(=O)c2ccc(F)cc2)c2ccccc2c1=O	i	i	i	0.38	-1.7	i	/	/	/
N/C(CC(=O)Nc1ccc(F)cc1F)=N\OC(=O)c1cccs1	i	i	i	0.18	-6.1	i	i	i	i
O=C(Nc1cccc(-c2nc3ncccc3o2)c1)c1cc2ccccc2o1	i	i	i	0.89	-21.7	-8.26*	66.5%*	i	i
CC1=NN(C(N)=S)C(=O)C1N=Nc1ccc([N+](=O)[O-])cc1 (stereo not given)	i	i	i	0.29	-5.6	i	/	/	/
CCOC(=O)C1C(=O)C=C(/C=C/c2ccc(N(C)C)cc2)CC1c1ccccc1 (stereo not given)	i	8*	i	-7.12	-27.5	-8.21*	46.5%*	37.5%*	64.5%*
COc1ccc(N2C(=O)/C(=C\c3ccco3)N=C2SCC(=O)NC(C)(C)C)cc1Cl	i	i	i	0.05	-6.0	-9.11*	44.0%*	i	33.0%*
N/C(=N\c1nc(CSc2ccc(Cl)cc2)cc(=O)[nH]1)Nc1cccc2ccccc12	i	i	i	0.01	-2.9	i	i	i	i
O=C(CCCOc1ccccc1)NC1CCCc2ccccc21 (stereo not given)	i	i	i	1.24	-5.4	i	i	i	i
OC1CCC(NC(=S)Nc2ccc(SC(F)F)cc2)CC1 (stereo not given)	i	i	i	-0.51	-6.0	i	/	/	/
SMILES	KCNQ1 pot	KCNQ1 block	KCNK3 inh	Kir21 block	hERG rescue	KCNK9 block	KCNK9 block conf	Kir2-1 spec	HEK293 Tl ctr
COc1cc(NS(=O)(=O)c2ccc(NC(=S)NC(=O)c3sc4ccccc4c3Cl)cc2)nc(OC)n1	i	i	i	1.29	-19.8	i	i	i	i
COc1ccccc1-n1c(SCC(=O)Nc2cccc(S(N)(=O)=O)c2)nc2ccccc2c1=O	i	i	i	-2.34	-16.0	-8.45*	34.0%*	i	i
O=C(c1cccc2c1-c1ccccc1C2)N1CCCCC1	i	i	i	1.26	-4.9	i	/	/	/
Cc1ccc(C2C3C(=O)N(c4ccc(C)cc4)C(=O)C3N3CCCN23)cc1 (stereo not given)	i	i	i	-0.4	-5.4	i	/	/	/
Cc1ccc(-c2csc3ncn(CC(=O)N4CCOCC4)c(=O)c23)cc1C	i	i	i	-0.68	-7.5	i	/	/	/
CC(O)CNc1nc2sc3c(c2c(=O)n1CCc1ccccc1)CCCCC3 (stereo not given)	i	i	i	-0.97	-11.8	i	i	i	i
COc1ccc(OC)c(-n2c(SCC(=O)Nc3cccc(S(N)(=O)=O)c3)nc3ccccc3c2=O)c1	i	i	i	-0.85	-9.0	-12.8*	56.5%*	i	34.5%*
COC(=O)c1ccccc1CON1C(=O)C(C)(C)N(OCc2ccccc2C(=O)OC)C(=O)C1(C)C	i	i	i	0.58	-10.4	i	i	i	i
CCCn1cc(SCC(=O)NCc2ccc3c(c2)OCO3)c2ccccc21	i	i	i	0.47	-11.1	i	/	/	/
O=C(CCS(=O)(=O)c1ccc(Br)s1)Nc1ccccc1Br	i	i	i	1.85	-6.1	i	/	/	/
CCOc1ccc(S(=O)(=O)NCCC(=O)N(C)Cc2cccs2)cc1	/	/	i	/	/	/	/	/	/
CCCCN(C)C(=O)CSc1nc(NCc2ccc(OC)cc2)c2ccccc2n1	i	i	i	-1.58	-12.1	i	i	i	i

Compound activity from PubChem.
